PubChem BioAssay
Calls of active or inactive are those of the source.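 The calls were made as follows, unless noted: active = signal rise over 3 SD above mean of control wells given weak agonist, in both repeats and first screen; inactive = the rest.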

System: not listed separately
Assay: serotonin-gated TRPC4 signal block – cell-based, second counter screen, HEK293 TRPC4/5HT1a, Fluo-4, counter-screen for TRPC4 inhibitor project, confirmation (AID 434978;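 active = primary screen active whose calcium signal fell more than 3 SD beyond the full-serotonin control mean in both duplicate plates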;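 also: serotonin given first at submaximal then at maximal dose after compound preincubation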)
Settings: Fluo-4 calcium flux, at 10 µM, serotonin added to trigger calcium flux; hits give high values
Summary of the method: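 benchmarks = ECmax serotonin wells | material = HEK293 line stably carrying TRPC4 plus 5HT1a receptor | incubation = compound 110 s, submaximal serotonin 110 s, ECmax serotonin read 110 s | technique = kinetic Fluo-4 fluorescence readout of calcium flux | probe or stimulus = serotonin, a submaximal addition followed by a maximal (ECmax) addition | repeats = duplicate plates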

| SMILES | outcome |
| --- | --- |
| CCN1CCN(c2ccc(S(=O)(=O)N3CCCCC3)cc2NC(=O)c2cccc(OC(F)F)c2)CC1 | inactive |
| Fc1ccc(CN2C3=NCCCN3c3ccccc32)cc1 | inactive |
| COc1ccc(-n2cc(CNCc3cnc4ccccn34)c(-c3cccc(F)c3)n2)cc1 | inactive |
| N=c1c(C(=O)NCc2ccc(F)cc2)cc2c(=O)n3ccccc3nc2n1Cc1ccco1 | inactive |
| O=C1CC2(CCN(S(=O)(=O)c3ccccc3F)CC2)Oc2ccccc21 | inactive |
| O=C1Cc2ccccc2Sc2c(OCCN3CCCCC3)cccc21 | inactive |
| C/C(CC(=O)NCc1ccc(Cl)cc1)=N\NC(=O)COc1ccc(C)cc1Br | inactive |
| CCCCNc1c(-c2ccc(SC(C)CC)c(OC)c2)nc2ccc(C)cn12 (stereo not drawn) | inactive |
| CCOC(=O)C1NN=C(C(=O)c2ccccc2)C1c1ccc(Cl)cc1 (stereo not drawn) | inactive |
| O=[N+]([O-])c1ccc(N2CCN(CCOc3nonc3-c3ccccc3)CC2)c(Cl)c1 | inactive |
| COc1ccc(-c2cc(C(=O)N3CC(C)CC(C)C3)c3ccccc3n2)cc1 (stereo not drawn) | inactive |
| COC(=O)c1cc(N2CCN(C)CC2)nc2ccccc12 | inactive |
| COc1cc(C2c3c(-c4ccccc4)n[nH]c3C(=O)N2c2ccccc2)ccc1O (stereo not drawn) | inactive |
| O=C(c1ccccc1)c1coc2ccc(O)c(CN3CCOCC3)c12 | inactive |
| CN(C)S(=O)(=O)c1cccc(COC(=O)c2ccc(Cl)cc2O)c1 | inactive |
| CCOC(=O)C1=C(C)N(c2ccccc2)C(=O)NC1c1cccc([N+](=O)[O-])c1 (stereo not drawn) | inactive |
| Cc1cc(=O)oc2cc(NC(=S)NCc3ccccn3)ccc12 | inactive |
| Cc1nnc(Sc2cc(NCCCO)c([N+](=O)[O-])c3nonc23)s1 | inactive |
| CCOC(=O)C1=NNC(C(=O)c2ccc(Cl)cc2)C1c1ccc(OC)cc1 (stereo not drawn) | inactive |
| CN1CCN(NC(=O)Nc2cc(Cl)cc(Cl)c2)CC1 | inactive |

| SMILES | outcome |
| --- | --- |
| Cc1ccc(C[n+]2cccc(-c3ccccc3)c2)c(C)c1 | inactive |
| Cc1ccc(C(=O)C[n+]2cccc3cc(C)ccc32)cc1 | inactive |
| COc1ccc(OC)c(NC(=O)COC(=O)Cc2ccc(-c3ccccc3)cc2)c1 | inactive |
| CC(C)c1ccc(C(C)NCCS(=O)(=O)c2ccc(Br)cc2)cc1 (stereo not drawn) | inactive |
| Cc1ccc(C)c(N(CC(=O)NC2CCCC2)C(=O)c2csnn2)c1 | inactive |
| Cc1ccc(-n2c(N)cc(=O)nc2SCC(=O)N2CCN(c3ccccc3)CC2)cc1 | inactive |
| N=c1c(C(=O)NCC2CCCO2)cc2c(=O)n3ccccc3nc2n1Cc1ccc(Cl)cc1 (stereo not drawn) | inactive |
| CN(CCNC(=O)c1ccc(/C=N/O)nc1)Cc1ccccc1 | inactive |
| CCOC(=O)C1=C(CNCCc2ccc(Cl)cc2)NC(=O)NC1c1cccc([N+](=O)[O-])c1 (stereo not drawn) | inactive |
| O=C(NCC(c1ccco1)N1CCc2ccccc2C1)c1ccc(F)cc1 (stereo not drawn) | inactive |
| CCCc1c(-c2ccc(O)cc2)nn(-c2ccc(O)cc2)c1-c1ccc(O)cc1 | inactive |
| Cc1ccc(-c2c(C(=O)N/N=C/c3ccc(OC(C)C)cc3)nnn2-c2nonc2N)cc1 | inactive |
| CCOC(=O)CSc1nc2ccccc2c(=O)n1C1CCCC1 | inactive |
| CCN1C(=O)/C(=C/C=C2\N(CC)c3cc(S(=O)(=O)N(C)C)ccc3N2c2ccccc2)SC1=S | inactive |
| CCCCn1c(N)c(N(CCOC)C(=O)c2ccc(-c3ccc(C(C)=O)cc3)o2)c(=O)[nH]c1=O | inactive |
| CC(C)CN(C(=O)C1CC1)c1c(N)n(Cc2ccccc2)c(=O)[nH]c1=O | inactive |
| CCOC(=O)CC(NS(=O)(=O)c1ccc(OC)c(C)c1)c1cccc([N+](=O)[O-])c1 (stereo not drawn) | inactive |
| Clc1ccc2nc(CN3CCCc4ccccc43)cn2c1 | inactive |
| Cc1cc(Cl)ccc1OC(C)C(=O)Nc1ccccc1N1CCOCC1 (stereo not drawn) | inactive |

System: TRPC4 (mouse), co-expressed with 5HT1a in HEK293
Assay: enhancement of serotonin-evoked TRPC4 response – cell-based, second counter screen, HEK293 TRPC4/5HT1a, Fluo-4, counter-screen for TRPC4 potentiator project, confirmation (AID 434979)
Settings: Fluo-4 calcium flux, at 10 µM, serotonin added at its EC20 dose; hits give high values

| SMILES | potentiation | outcome |
| --- | --- | --- |
| CCN1CCN(c2ccc(S(=O)(=O)N3CCCCC3)cc2NC(=O)c2cccc(OC(F)F)c2)CC1 | 15.6% (active) | – |
| Fc1ccc(CN2C3=NCCCN3c3ccccc32)cc1 | – | inactive |
| COc1ccc(-n2cc(CNCc3cnc4ccccn34)c(-c3cccc(F)c3)n2)cc1 | – | inactive |
| N=c1c(C(=O)NCc2ccc(F)cc2)cc2c(=O)n3ccccc3nc2n1Cc1ccco1 | – | inactive |
| O=C1CC2(CCN(S(=O)(=O)c3ccccc3F)CC2)Oc2ccccc21 | 34.2% (active) | – |
| O=C1Cc2ccccc2Sc2c(OCCN3CCCCC3)cccc21 | – | inactive |
| C/C(CC(=O)NCc1ccc(Cl)cc1)=N\NC(=O)COc1ccc(C)cc1Br | – | inactive |
| CCCCNc1c(-c2ccc(SC(C)CC)c(OC)c2)nc2ccc(C)cn12 (stereo not drawn) | – | inactive |
| CCOC(=O)C1NN=C(C(=O)c2ccccc2)C1c1ccc(Cl)cc1 (stereo not drawn) | – | inactive |
| O=[N+]([O-])c1ccc(N2CCN(CCOc3nonc3-c3ccccc3)CC2)c(Cl)c1 | 20.3% (active) | – |
| COc1ccc(-c2cc(C(=O)N3CC(C)CC(C)C3)c3ccccc3n2)cc1 (stereo not drawn) | – | inactive |
| COC(=O)c1cc(N2CCN(C)CC2)nc2ccccc12 | – | inactive |
| COc1cc(C2c3c(-c4ccccc4)n[nH]c3C(=O)N2c2ccccc2)ccc1O (stereo not drawn) | 17% (active) | – |
| O=C(c1ccccc1)c1coc2ccc(O)c(CN3CCOCC3)c12 | – | inactive |
| CN(C)S(=O)(=O)c1cccc(COC(=O)c2ccc(Cl)cc2O)c1 | 41.5% (active) | – |
| CCOC(=O)C1=C(C)N(c2ccccc2)C(=O)NC1c1cccc([N+](=O)[O-])c1 (stereo not drawn) | 9.17% (active) | – |
| Cc1cc(=O)oc2cc(NC(=S)NCc3ccccn3)ccc12 | – | inactive |
| Cc1nnc(Sc2cc(NCCCO)c([N+](=O)[O-])c3nonc23)s1 | – | inactive |
| CCOC(=O)C1=NNC(C(=O)c2ccc(Cl)cc2)C1c1ccc(OC)cc1 (stereo not drawn) | 8.48% (active) | – |
| CN1CCN(NC(=O)Nc2cc(Cl)cc(Cl)c2)CC1 | – | inactive |

| SMILES | potentiation | outcome |
| --- | --- | --- |
| Cc1ccc(C[n+]2cccc(-c3ccccc3)c2)c(C)c1 | – | inactive |
| Cc1ccc(C(=O)C[n+]2cccc3cc(C)ccc32)cc1 | – | inactive |
| COc1ccc(OC)c(NC(=O)COC(=O)Cc2ccc(-c3ccccc3)cc2)c1 | 31.8% (active) | – |
| CC(C)c1ccc(C(C)NCCS(=O)(=O)c2ccc(Br)cc2)cc1 (stereo not drawn) | 21.2% (active) | – |
| Cc1ccc(C)c(N(CC(=O)NC2CCCC2)C(=O)c2csnn2)c1 | – | inactive |
| Cc1ccc(-n2c(N)cc(=O)nc2SCC(=O)N2CCN(c3ccccc3)CC2)cc1 | – | inactive |
| N=c1c(C(=O)NCC2CCCO2)cc2c(=O)n3ccccc3nc2n1Cc1ccc(Cl)cc1 (stereo not drawn) | 61% (active) | – |
| CN(CCNC(=O)c1ccc(/C=N/O)nc1)Cc1ccccc1 | 19.6% (active) | – |
| CCOC(=O)C1=C(CNCCc2ccc(Cl)cc2)NC(=O)NC1c1cccc([N+](=O)[O-])c1 (stereo not drawn) | – | inactive |
| O=C(NCC(c1ccco1)N1CCc2ccccc2C1)c1ccc(F)cc1 (stereo not drawn) | – | inactive |
| CCCc1c(-c2ccc(O)cc2)nn(-c2ccc(O)cc2)c1-c1ccc(O)cc1 | 23.9% (active) | – |
| Cc1ccc(-c2c(C(=O)N/N=C/c3ccc(OC(C)C)cc3)nnn2-c2nonc2N)cc1 | 19.3% (active) | – |
| CCOC(=O)CSc1nc2ccccc2c(=O)n1C1CCCC1 | – | inactive |
| CCN1C(=O)/C(=C/C=C2\N(CC)c3cc(S(=O)(=O)N(C)C)ccc3N2c2ccccc2)SC1=S | 24.9% (active) | – |
| CCCCn1c(N)c(N(CCOC)C(=O)c2ccc(-c3ccc(C(C)=O)cc3)o2)c(=O)[nH]c1=O | – | inactive |
| CC(C)CN(C(=O)C1CC1)c1c(N)n(Cc2ccccc2)c(=O)[nH]c1=O | – | inactive |
| CCOC(=O)CC(NS(=O)(=O)c1ccc(OC)c(C)c1)c1cccc([N+](=O)[O-])c1 (stereo not drawn) | – | inactive |
| Clc1ccc2nc(CN3CCCc4ccccc43)cn2c1 | 28% (active) | – |
| Cc1cc(Cl)ccc1OC(C)C(=O)Nc1ccccc1N1CCOCC1 (stereo not drawn) | – | inactive |
